CRFR2-BP ag – CRF-BP/CRF-R2 complex agonism | HEK293 CRF-R2/CRF-BP, calcium dye fluorescence (FLIPR); percent of saturating CRF peptide response | activation, % at 13.2 µM | actives 0.46% (n = 350,000) | AID 588473;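 active = activation of at least 50%, plus an integration ratio under a set limit after plate pattern correction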;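 note: plate controls were neutral control wells without compound for no effect and CRF at EC100 for full effect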
CRFR2-BP antag – antagonists of CRF-binding protein/CRF-R2 receptor complex. HEK293 CRF-R2/CRF-BP, CRF-induced calcium fluorescence. inhibition, % at 11.8 µM. actives 0.59% (n = 350,000);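 active = inhibition of the ligand-induced calcium signal above about 50% at the single tested concentration, limit read from the data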
ANO1 activ – activators or potentiators of mouse TMEM16A chloride channel | HEK293 TMEM16A/YFP-H148Q/I152L, iodide quench fluorescence; stronger effect = lower value | B-score at 10 µM | AID 623877 | actives 0.3% (n = 340,000);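 active = fluorescence-ratio B-score plate-corrected deviation score at least 3 library SD below zero, with starting fluorescence score within 5 deviations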;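 note: channel opened by trigger with iodide after compound preincubation; score built on the fluorescence ratio of max minus min over baseline; more negative score means more quench and so TMEM16A activation or potentiation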
TMEM16A inh – blocks the mouse calcium-activated chloride channel TMEM16A; Q8BHY3; HEK293 TMEM16A/YFP iodide influx fluorescence, ionomycin; normalized B-score (activity score, 25-100; higher = stronger inhibition) at 10 µM; actives 1.2% (n = 310,000); AID 588511;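 active = ratio plate-corrected score three or more library SD toward inhibition, starting fluorescence score within five deviations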;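 note: score derived from kinetic fluorescence span divided by baseline fluorescence per well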
TAAR1 ag – agonists of human TAAR1; Q96RJ0; CHO RD-HGA16 TAAR1, Fluo-8 calcium fluorescence; vehicle wells 0%, saturating PEA agonist 100%; activation, % at 3 µM; actives 0.99% (n = 360,000); AID 624467;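 active = activation above the mean activation of all test compounds in the run plus 3 SD, cut at about 38% in these data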
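Benchmarks: low control DMSO, high control PEA (EC100); System: CHO RD-HGA16 cells carrying human TAAR1 plus Gα16; Detection: Fluo-8 fluorescence, 5 s baseline then 140 s kinetic read; Schedule: 17-24 h plating, Fluo-8 75 min 37 °C, 30 min RT; Read-out basis: % activation from peak over basal fluorescence ratio, DMSO-to-PEA scaled.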
TAAR1 antagonist – human TAAR1 antagonism; actives 1.5% (n = 360,000); inhibition, % at 3 µM; Q96RJ0; CHO RD-HGA16 TAAR1, Fluo-8 calcium fluorescence, antagonist;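 active = inhibition above a per-plate cutoff, the mean inhibition of test compounds on that plate plus 3 SD, cut at about 49% in these data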;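 note: 0% = DMSO plus EC80 beta-PEA response and 100% = DMSO alone without agonist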
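Assay system: RD-HGA16 CHO cells with stable hTAAR1 and Gα16 / Reagent: EC80 β-phenethylamine stimulus / Doses: 3 µM, single point / Timing: dye loading 75 min at 37 °C, then 30 min room temperature / Measured by: Fluo-8 intracellular calcium dye fluorescence, real-time kinetic reads / Controls: vehicle wells and EC80 agonist wells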
Active calls of the source: *; i = inactive; x = no result shown. Sampled rows, rich in hits. Any-hit rate of the full collection: about 3.9%.

SMILES | CRFR2-BP ag | CRFR2-BP antag | ANO1 activ | TMEM16A inh | TAAR1 ag | TAAR1 antagonist
Cc1ccc(C)c2[nH]c(=O)c(C(c3nnnn3Cc3ccccc3)N3CCc4ccccc4C3)cc12 (configuration not stated) | 0 | 1 | i | i | 49* | 42
CN(c1cccc(NC(=O)c2ccc(Cl)c(S(=O)(=O)N3CCOCC3)c2)c1)S(C)(=O)=O | -1 | -10 | i | i | 1 | -20
O=C(C=Cc1cccc(O)c1)c1ccccc1O | 1 | -16 | i | x | 7 | 20
COc1cc(/C=C2\SC(=S)N(Nc3ncc(C(F)(F)F)cc3Cl)C2=O)ccc1O | 115* | -169 | i | i | 52* | 66*
CCN1CCN(C(=O)C2CCC(=O)N(CCCN3CCCC3=O)C2)CC1 (configuration not stated) | 0 | 7 | i | i | 4 | -20
Cc1nc2ccccc2nc(C)c1=NOCc1ccccc1Cl | -1 | 51* | i | i | 8 | -6
O=C(N/N=C/c1cc(Cl)cc([N+](=O)[O-])c1O)NC12CC3CC(CC(C3)C1)C2 | -3 | 53* | i | i | 0 | -13
CC(C)NC(=S)N(CCc1ccncc1)C(C)C | 0 | 112* | i | i | -3 | -1
COc1ccccc1/C(C)=N/Oc1cc(N)cc([N+](=O)[O-])c1 | 1 | 11 | i | x | -1 | -17
Cc1ccc(Cl)cc1N1CCN(C2CCCCC2NS(=O)(=O)c2ccccc2)CC1 (configuration not stated) | 5 | -24 | -9.7* | i | x | x
Cc1ccc(C)c(OCCC(=O)OCC(=O)NCc2ccccc2)c1 | -1 | 23 | i | i | -2 | -27
CCc1nnc(NC(=O)c2ccc(Cl)c(S(=O)(=O)N3CCc4ccccc43)c2)s1 | 1 | -1 | i | 100* | 13 | 20
Cc1cccc(OCc2nnc(SCC(=O)Nc3ccc(C)c(C)c3)o2)c1 | -1 | -21 | i | i | 5 | 54*
COC(=O)c1sccc1NS(=O)(=O)c1ccccc1 | 1 | 118* | i | i | 3 | -26
Cc1cccc(N(CC(=O)NC2CCCC2)C(=O)CCC(=O)Nc2ccccn2)c1 | -1 | -5 | i | i | -1 | -21
O=C(c1cccc(S(=O)(=O)Nc2ccccc2F)c1)N1CCN(c2ccccc2F)CC1 | -3 | -5 | i | i | 5 | 8
N#Cc1ccc(Cn2c(-c3ccc(F)cc3)noc2=O)cc1 | 2 | -27 | i | i | -1 | 0
O=C(NC(=S)Nc1nc(-c2ccccc2)cs1)c1cccnc1 | 2 | -11 | i | i | 9 | 11
O=C(CSc1nc2ccccc2n1CCc1ccccc1)NC1CCS(=O)(=O)C1 (configuration not stated) | -1 | 60* | i | i | 4 | -12
CC1=NNC(=O)/C1=C\c1cn(-c2ccccc2)nc1-c1cccs1 | 80* | -57 | i | i | 37 | 86*
COc1ccc2oc(CS(=O)c3ccccc3)c(C(=O)O)c2c1 (configuration not stated) | -1 | 22 | i | i | 1 | 2
C[C@@H]1CN([C@@H](C)CO)S(=O)(=O)c2ccc(-c3ccc(C#N)cc3)cc2O[C@@H]1CN(C)Cc1ccccn1 | -1 | 9 | x | x | 12 | 56*
COc1ccc(C)cc1Nc1n[n+](-c2ccccc2)c(-c2c(OC)ccc3ccccc23)s1 | -1 | 27 | i | 100* | 31 | 13
CC(C)OC(=O)/C(=C\c1ccc2c(c1)c1ccccc1n2C)NC(=O)c1ccccc1 | -1 | -1 | i | i | 4 | 50*
Cc1ccc(S(=O)(=O)NCc2c(Cl)cccc2Oc2ccccc2)cc1 | 2 | 16 | i | 100* | x | x
COc1ccc(S(=O)(=O)N[C@@H](Cc2ccccc2)C(=O)N2CC[C@@]3(O)CCCC[C@H]3C2)cc1 | 1 | -18 | i | i | 14 | 35
Cc1cc(C)nc(N/N=C/c2cc(Br)ccc2O)n1 | 1 | -31 | i | i | -5 | 7

Bioassay records deposited in PubChem by several laboratories.
